SENP7 block = SENP7 protease inhibitors, primary screen, biochemical, luminescence, uHTS. Sentrin-specific protease 7 (Homo sapiens), Q9BQF6. recombinant SENP7, Z-RLRGG-aminoluciferin luminescence, 40 min. inhibition, % at 5 µM. 330,000 tested, 1.5% active. AID 434973, 2010;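 active = inhibition above about 50% at the single test dose, limit read from the data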
SENP6 block = SENP6 protease inhibitors, primary screen, biochemical, luminescence, uHTS. Sentrin-specific protease 6 (Homo sapiens), Q9GZR1. Recombinant SENP6 catalytic domain, aminoluciferin luminescence. inhibition, % at 10 µM. 330,000 tested, 1.8% active;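 active = inhibition above about 50% at the single tested dose, limit read from the data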
UBC13 inh = UBC13 polyubiquitin chain formation inhibitors, primary screen, biochemical, TR-FRET, uHTS | Ubiquitin-conjugating enzyme E2 N (Homo sapiens), P61088 | inhibition, % at 20 µM | 330,000 tested, 0.47% active | AID 485273, 2010; in the data active = inhibition above about 45%, passing the limit was not always enough; inconclusive = no clear call, values can overlap the other calls
Apaf1 inhib = inhibitors of human Apaf-1 apoptosome, primary screen, biochemical, DEVD-Rh110 fluorescence, uHTS; reconstituted apoptosome caspase-3 activity; inhibition, % at 20 µM; 330,000 tested, 0.71% active; AID 489030, 2010; active = inhibition of at least 40% at 20 µM
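Material: biochemical Apaf-1 apoptosome reconstitution. Medium: Hepes buffer, pH 7.5. Also added: cytochrome c activation, bis-DEVD rhodamine 110 substrate. Timing: 30 min compound preincubation, 50 min activation, room temperature. Measured by: rhodamine 110 fluorescence at Ex 480/Em 540 nm.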
SENP8 block-1 = SENP8 protease inhibitors, primary screen, biochemical, luminescence | Sentrin-specific protease 8 (Homo sapiens), Q96LD8 | purified SENP8, Z-RLRGG-aminoluciferin cleavage | inhibition, % at 10 µM | 330,000 tested, 1.2% active | AID 2540, 2010; in the data active = inhibition above about 50%
Target sequence (Q96LD8 whole entry, looked up): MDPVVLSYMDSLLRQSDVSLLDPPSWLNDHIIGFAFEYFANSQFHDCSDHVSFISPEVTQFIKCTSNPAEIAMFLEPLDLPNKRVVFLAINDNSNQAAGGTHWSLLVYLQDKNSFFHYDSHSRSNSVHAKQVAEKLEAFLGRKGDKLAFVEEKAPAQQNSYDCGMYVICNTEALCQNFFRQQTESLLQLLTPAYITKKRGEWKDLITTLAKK
SENP8 block-2 = human SENP8 protease inhibitors, primary screen, biochemical, fluorescence, Nedd8 protein substrate, uHTS. Sentrin-specific protease 8 (Homo sapiens), Q96LD8. recombinant SENP8. inhibition, % at 20 µM. 360,000 tested, 0.64% active. AID 602440, 2012; in the data active = inhibition mostly above about 40%, no sharp cut-off; inactive = mostly below about 27%
SENP8 confirm = SENP8 protease inhibitors, retest, confirmation, biochemical, luminescence, single concentration; inhibition, % at 12.5 µM; shares compounds with SENP7 block; 6,200 tested, 40% active; Recombinant SENP8, Z-RLRGG-aminoluciferin luminescence, 60 min;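 active = mean inhibition across replicates above about 50%, limit read from the data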
SENP6 conf = SENP6 protease inhibitors, confirmation, biochemical, luminescence, single concentration; recombinant SENP6, Z-RLRGG-aminoluciferin luminescence; AID 488915, 2010; inhibition, % at 12.5 µM; 6,200 tested, 58% active; shares compounds with SENP7 block
SENP7 conf = SENP7 protease inhibitors, retest, confirmation, biochemical, luminescence, single concentration. recombinant SENP7, Z-RLRGG-aminoluciferin luminescence, 40 min. inhibition, % at 12.5 µM. AID 488917, 2010. 6,200 tested, 69% active. shares compounds with SENP7 block
Casp3 SENP sel = caspase-3 protease inhibitors, confirmation, selectivity assay for SENP inhibitor project, biochemical, single concentration | inhibition, % at 12.5 µM | 6,200 tested, 60% active | shares compounds with SENP7 block | purified caspase-3, Z-DEVD-aminoluciferin luminescence, 60 min;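 active = mean inhibition above about 50%, limit read from the data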
Target sequence (P42574 28-227 limits assumed): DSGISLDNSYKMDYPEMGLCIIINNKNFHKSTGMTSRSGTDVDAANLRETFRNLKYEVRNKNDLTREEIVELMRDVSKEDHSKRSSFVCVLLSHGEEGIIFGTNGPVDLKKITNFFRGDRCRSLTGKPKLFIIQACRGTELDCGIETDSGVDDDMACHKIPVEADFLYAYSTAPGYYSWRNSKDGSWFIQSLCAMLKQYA
SENP luc ctr = counter-screen for SENP inhibitors: luminescence interference. shares compounds with SENP7 block. Pre-incubated SENP8/Z-RLRGG-aminoluciferin, luciferase luminescence interference. inhibition, % at 12.5 µM. 6,200 tested, 39% active;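 active = mean inhibition above about 50% when retested at one dose, limit read from the data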
Numbers stand for hits; - = inactive; ? = inconclusive; . = no result shown. Compounds with a hit are over-represented: about 3% of the library has one in this group of screens.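 Rule for the calls, unless noted: active = mean inhibition above about 50% in the one-dose retest (limit read from the data); inactive = the rest.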

SMILES	SENP7 block	SENP6 block	UBC13 inh	Apaf1 inhib	SENP8 block-1	SENP8 block-2	SENP8 confirm	SENP6 conf	SENP7 conf	Casp3 SENP sel	SENP luc ctr
O=C1c2ccccc2C(c2nnnn2-c2ccc3c(c2)OCCO3)N1CCc1ccccc1F (centres undefined)	.	.	.	.	.	-	.	.	.	.	.
CCOC(=O)c1sc(Nc2nc3c(OC)cccc3s2)nc1C	-	-	-	-	-	-	.	.	.	.	.
O=C(Cc1ccc(S(=O)(=O)N2CCOCC2)s1)Nc1ccc(S(=O)(=O)N2CCCCC2)cc1	-	-	-	-	-	-	.	.	.	.	.
CCN(c1ccc(NC(=O)COC(=O)c2cccs2)cc1)C(C)C	64	73	-	-	-	-	68	65	90	71	70
COc1ccc2[nH]c3c(c2c1)CCN1C(=O)N([C@@H](C)C(=O)NCCc2ccc(F)cc2)C(=O)[C@]31C	-	-	-	-	-	-	.	.	.	.	.
Cn1c(=O)[nH]c2nnc(-c3ccc(Cl)c(Cl)c3)nc2c1=O	97	96	-	-	97	-	56	80	53	91	-
CC1=NN(S(=O)(=O)c2ccc(Cl)cc2Cl)C(=O)c2ccccc2O1	-	-	-	-	-	-	.	.	.	.	.
Cc1c(NC(=O)c2ccc(S(=O)(=O)N3CCOCC3)cc2)c(=O)n(-c2ccccc2)n1C	-	-	-	-	-	-	.	.	.	.	.
O=[N+]([O-])c1ccc(O)c(C2CCCCC2)c1	.	.	.	.	.	-	.	.	.	.	.
CCCCc1ccc(S(=O)(=O)NC(=O)C2(C)CCN2C(=O)CC2CC2)cc1 (centres undefined)	.	.	.	.	.	-	.	.	.	.	.
Cc1ccccc1OCC(O)Cn1c(=N)n(Cc2ccccc2)c2ccccc21 (centres undefined)	50.8	-	-	-	-	-	-	-	-	-	-
COc1ccccc1-c1nc(-c2ccc(Br)cc2)no1	-	71.4	-	-	70.0	-	-	-	-	-	-
Cc1ccc(NC(=O)CC2C(=O)NC3CCCCC3N2C(=O)c2ccc(F)cc2)cc1C (centres undefined)	-	54	-	-	-	-	-	-	-	-	-
Cc1cc(C)nc(Nc2nc(-c3ccccc3)cs2)n1	89.6	73.8	-	-	81.8	-	-	-	-	-	-
CCCc1ccc(-c2ccc(C(=O)O)cc2)nc1	67	69	-	-	59	-	70	66	90	73	70
CC(=O)Oc1ccc(/C=C2/Oc3ccccc3C2=O)cc1	78	87	-	-	83	-	-	61	-	71	-
CC(=O)Nc1nc2cc3c(cc2s1)OCCO3	79.3	76.7	-	-	61.2	-	78.1	76.4	93.7	88.7	74.2
CC1=CC(=C(C#N)c2nc3ccccc3s2)C=C(C)N1CC1CCCO1 (centres undefined)	-	82	-	-	-	-	-	-	-	-	-
O=C(CCCOc1ccccc1)N1CCCCC1	-	55.0	-	-	-	-	-	-	69.4	78.7	-
CC(C)Oc1ccccc1/C=N/NC(=O)C1CC1	-	-	-	-	-	-	.	.	.	.	.
O=C(c1ccco1)C(O)c1ccco1 (centres undefined)	-	-	-	-	-	-	.	.	.	.	.
